Hits are enriched below; roughly 4.3% of the tested compounds scored in any of these assays.
MC4R antag cAMP – human MC4R antagonism in cAMP assay | P32245 | hit rate 0.48% among 360,000 | MC4R-expressing cells, MTII-stimulated cAMP, LANCE TR-FRET | inhibition, % at 6.5 µM;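 active = inhibition above its plate's cutoff, the mean of tested wells on that plate plus 3 SD, cut at about 29% in these data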
Target sequence (P32245 whole entry, looked up): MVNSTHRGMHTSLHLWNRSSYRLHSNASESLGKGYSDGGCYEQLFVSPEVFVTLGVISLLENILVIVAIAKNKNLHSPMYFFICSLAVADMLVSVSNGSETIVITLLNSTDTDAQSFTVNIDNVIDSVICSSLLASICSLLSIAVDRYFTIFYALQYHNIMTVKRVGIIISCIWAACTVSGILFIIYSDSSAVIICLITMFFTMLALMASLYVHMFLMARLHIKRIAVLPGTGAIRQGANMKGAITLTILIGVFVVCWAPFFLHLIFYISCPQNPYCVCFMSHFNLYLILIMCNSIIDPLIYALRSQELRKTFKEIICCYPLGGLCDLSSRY
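System: U2OS-MC4R stable cell line; Technique: Eu-cAMP/anti-cAMP TR-FRET, emission 671 nm; Repeats: single well per compound; Also added: Melanotan II; Dosing: one concentration, 6.5 µM nominal; Schedule: 30-min compound, 1-h challenge, 1-h detection, room temperature.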
MC4R barr agon – agonists of human melanocortin 4 receptor (MC4R) beta-arrestin; U2OS MC4R beta-arrestin complementation, luminescence; percent of melanotan II response, DMSO zero; P32245; hit rate 0.98% among 360,000; activation, % at 8.9 µM;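 active = activation above a per-plate cutoff, the mean activation of sample wells on that plate plus 3 SD, cut at about 8% in these data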
TAAR1 ag – agonists of human TAAR1; Q96RJ0; CHO RD-HGA16 TAAR1, Fluo-8 calcium fluorescence; vehicle wells 0%, saturating PEA agonist 100%; activation, % at 3 µM; hit rate 0.99% among 360,000;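 active = activation above the mean activation of all test compounds in the run plus 3 SD, cut at about 38% in these data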
Target sequence (Q96RJ0 whole entry, looked up): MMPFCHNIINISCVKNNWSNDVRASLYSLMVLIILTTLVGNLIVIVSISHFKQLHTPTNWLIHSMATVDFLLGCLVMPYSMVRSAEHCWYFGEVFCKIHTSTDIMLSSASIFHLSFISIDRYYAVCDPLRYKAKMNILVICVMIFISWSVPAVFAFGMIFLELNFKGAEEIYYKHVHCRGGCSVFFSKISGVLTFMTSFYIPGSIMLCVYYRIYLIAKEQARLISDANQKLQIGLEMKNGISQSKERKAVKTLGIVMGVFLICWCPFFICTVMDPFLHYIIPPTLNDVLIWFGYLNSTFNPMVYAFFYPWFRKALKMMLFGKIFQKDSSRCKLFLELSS
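System: CHO-derived RD-HGA16 cells with stable Gα16 and human TAAR1 / Times: 17-24 h plating, Fluo-8 75 min 37 °C, 30 min RT / Technique: calcium-sensitive Fluo-8 signal, excitation 470-495, emission 515-575 nm / Measure: % activation relative to PEA EC100 response / Benchmarks: DMSO and PEA EC100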
m5-HT2A agonist – agonists of mouse serotonin 5-HT2A receptor (HTR2A); AID 624169; CHO-K1 mHTR2A beta-arrestin complementation, luminescence; percent of 30 µM serotonin response; activation, % at 7.6 µM; hit rate 0.66% among 360,000;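 active = activation above a run cutoff, the mean activation of all tested compounds plus 3 SD, cut at about 14% in these data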
B2AR ag – agonists of human beta-2 adrenergic receptor inducing internalization; P07550; response, % (no concentration beside the values); hit rate 0.43% among 340,000; AID 504454; Am2.2-beta2AR cells, FAP receptor internalization, flow cytometry;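 active = response above a set limit, near 3 SD of response in nonfluorescent compounds, cut at about 42% in these data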
TAAR1 antag – human TAAR1 antagonism. inhibition, % at 3 µM. AID 624466. hit rate 1.5% among 360,000. CHO RD-HGA16 TAAR1, Fluo-8 calcium fluorescence, antagonist. Q96RJ0;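 active = inhibition above a per-plate cutoff, the mean inhibition of test compounds on that plate plus 3 SD, cut at about 49% in these data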
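Test system – hTAAR1-expressing CHO RD-HGA16 cells, Gα16-coupled · Also added – β-PEA at EC80 concentration, post-compound challenge · Compound – 3 µM, single point · Incubation – dye loading 75 min at 37 °C, then 30 min room temperature · Measured by – Fluo-8 intracellular calcium dye fluorescence, real-time kinetic reads · Benchmarks – vehicle and agonist controls · Replicates – singlicate, one well per test compound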
Numbers stand for hits; n = inactive; x = not tested or not shown.

SMILES	MC4R antag cAMP	MC4R barr agon	TAAR1 ag	m5-HT2A agonist	B2AR ag	TAAR1 antag
O=C(NCCc1ccccc1F)c1cccc2cccnc12	n	n	66	n	n	n
O=C(Nc1cccc2ccccc12)c1cn(-c2ccccc2)nc1-c1cccs1	n	n	x	17.3	n	x
COc1cccc(-c2csc(N3CCN(CC(=O)NNC(=O)c4ccc(Br)cc4)CC3)n2)c1	n	10.0	n	n	n	n
O=C(Nc1ccc(Cl)cc1)N1CCC(c2nc(-c3ccccc3Cl)no2)CC1	n	9.0	n	n	n	n
CSc1ccc(C2C(C(=O)c3ccco3)=C(O)C(=O)N2c2nnc(SC)s2)cc1 (configuration not stated)	33	n	n	n	n	n
COc1cc(/C=C/C(=O)OCC(=O)c2ccc(OC(F)F)cc2)ccc1O	n	n	n	n	n	61
COc1cccc(/C=C/C(=O)OCC(=O)c2c[nH]c3ccccc23)c1	n	n	n	n	n	n
COc1ccc(NC(=O)CN(C)C(=O)c2cc(-c3cccs3)nn2-c2ccccc2)cc1	n	n	n	n	n	55
Cc1c(/C=N/NC(=O)CNc2ccccc2)c2ccccn2c1C(=O)c1ccc(Cl)cc1	n	n	n	n	n	n
CSc1ccccc1NC(=O)c1cc(-c2ccc3c(c2)OCO3)on1	n	12.2	n	n	n	n
CN(C)CCC(=O)c1ccc2c(c1)OCO2	33	n	n	n	n	n
O=C(O)c1ccc(N/N=C/c2ccc(OC(=O)c3ccccc3Cl)cc2)cc1	n	n	n	n	n	58
Cc1c(C(=O)NCc2ccc(C#N)cc2)sc(=O)n1Cc1ccccn1	n	n	n	n	x	n
Nc1[nH]c(C(=O)c2ccccc2)c(-c2ccc(F)cc2)c1C(=O)c1c[nH]c2ccccc12	x	x	n	x	x	n
COc1ccc(-c2cc(NC=O)c3ncc(-c4cccc(OC)c4)n3c2)cc1	n	n	n	n	x	59
O=C(c1ccc(COc2ccc(Cl)cc2)o1)N1CCN(Cc2ccc3c(c2)OCO3)CC1	n	n	n	n	n	52
CCN1CCN(CCNC(=O)c2ccc(/C=C3/Sc4ccccc4N(Cc4cccc(Cl)c4)C3=O)cc2)CC1	n	n	n	n	n	56
COc1ccc(NS(=O)(=O)c2cccs2)cc1S(=O)(=O)N1CCOCC1	n	n	n	n	n	n
Cc1cccc(NC2=NC(=S)N(c3cccc(C(=O)O)c3)C23CCCCC3)c1	n	n	n	n	n	n
Cc1c(NC(=O)CN2C(=O)NC(C)(c3ccccc3)C2=O)c(=O)n(-c2ccccc2)n1C (configuration not stated)	29	n	n	n	n	n
C#Cc1ccccc1OCCCN1CCC(C(O)(c2ccccc2)c2ccccc2)CC1	x	x	40	n	x	51
Cc1cccc(NS(=O)(=O)c2cc(C(=O)N3CCc4ccccc4C3)ccc2Cl)c1C	n	n	n	n	n	56
CCOCCOC(=O)c1[nH]c2c(c1C)C(=O)CC(c1ccc(OC)c(OC)c1)C2 (configuration not stated)	n	n	n	n	x	n
Cc1ccc(OCc2nnc(SCC(=O)NC3CCCCC3)n2C)cc1	n	n	n	n	n	n
Cc1cn([C@H]2C[C@H](O)[C@@H](CCC(=O)NCCc3ccc4ccccc4c3)O2)c(=O)[nH]c1=O	x	x	n	n	x	n
SMILES	MC4R antag cAMP	MC4R barr agon	TAAR1 ag	m5-HT2A agonist	B2AR ag	TAAR1 antag
Cc1cc(S(=O)(=O)Nc2ncnc3sccc23)ccc1F	n	n	n	n	x	n
Cc1ccc(-c2nc3c(C)cc(Br)cn3c2Cc2ccccc2C(F)(F)F)cc1	x	x	n	x	x	n
Nc1ccc2cc3[nH]c4cc(N)ccc4c3nc2c1	n	n	78	n	x	63
C[C@@H]1O[C@H](C2CCCC2)Cc2[nH]c(=S)[nH]c(=O)c21	x	x	n	n	x	n
COc1ccc(C2=NCC(CSc3nnc(-c4ccc5c(c4)OCO5)o3)S2)cc1 (configuration not stated)	n	n	n	n	n	50.3
Cc1csc(CN(C)C(=O)CC2C(=O)NCCN2Cc2ccc(Cl)c(F)c2)n1 (configuration not stated)	n	n	n	n	n	n
COc1ccc(NC(=O)C2Cc3c(-c4cccc(NC(C)=O)c4)ccnc3O2)cn1 (configuration not stated)	n	n	n	n	x	n
Cc1ccc(S(=O)(=O)NCCc2ccccc2)cc1	n	n	n	n	n	n
O=C(NCc1ccc(F)cc1)c1[nH]c(C(F)(F)F)nc1-c1ccccc1	x	x	n	n	x	n
CC[C@H](NC(=O)[C@@H](Cc1ccccc1)NC(=O)[C@H]1O[C@@H](n2cnc3c(=O)[nH]c(N)nc32)[C@H](O)[C@@H]1O)c1ccccc1	x	x	n	x	x	n
Cc1ccc(OCC(=O)Oc2c(C)cccc2C)cc1	n	n	n	n	n	n
COc1cc(NC(=O)c2ccccc2F)ccc1NC(=O)c1cc2ccccc2o1	n	8.8	n	n	n	n
CCn1c(=S)sc2c(=O)n(CC(=O)Nc3ccc(Cl)cc3)c(C)nc21	n	8.6	n	n	n	n
CCOC(=O)C1CCCN(S(=O)(=O)c2cc(Br)cc3c2N(C(C)=O)CC3)C1 (configuration not stated)	n	n	n	n	n	n
COc1cc(C(=S)N2CCOCC2)ccc1OC(=O)c1ccc(Br)cc1	n	n	n	n	n	75
COCCCNc1nc2ccccc2nc1NS(=O)(=O)c1cc(Cl)ccc1Cl	n	n	n	n	n	n
Cn1c2ccccc2c2ccc3c(c21)C(=O)C=CC3=O	n	n	n	n	76	n
COc1ccc(OC)c(CN2C(=O)c3ccccc3C2c2nnnn2C(C)C)c1 (configuration not stated)	x	x	n	n	x	n
O=S(=O)(Nc1ccc(F)cc1)c1ccc(S(=O)(=O)N2CCOCC2)cc1	n	n	61	n	n	n
CCN(Cc1ccccc1)Cc1nc(CCc2ccccc2)no1	n	n	n	n	n	n
CC(C)(C)OC(=O)C[C@@H]1C/C=C\C[C@@H](CC(=O)N(CCO)Cc2ccccc2)C(=O)NC[C@@H](c2ccccc2)OC1=O	n	n	n	n	n	n
Cc1cc2c(c(=O)o1)[C@@]1(C(=O)N(C)c3ccccc31)C1=C(CCC1=O)O2	x	x	n	x	x	n
Cn1nc(C(C)(C)C)cc1C(=O)N1CCCCC1c1cc(C(=O)Nc2ccc3c(c2)OCO3)no1 (configuration not stated)	n	n	n	n	x	n
Cc1ccc(-c2nn(-c3ccccc3)cc2C(=O)Nc2cccc(S(=O)(=O)NC3=NCCC3)c2)cc1	n	n	n	n	x	n
CN(c1ccccc1C(=O)NCc1ccco1)S(C)(=O)=O	n	n	n	n	n	n
CCc1ccc(NC(=O)C(C)OC(=O)/C=C/c2ccc(O)c(OC)c2)cc1 (configuration not stated)	n	n	111	n	n	82
CCN(c1ccccc1)S(=O)(=O)c1ccc(Cl)c(NC(=O)CNCc2ccccc2OC)c1	n	n	n	n	n	55
COc1ccc(OC)c(-c2nc(C(=O)NCC3CCCO3)cc3c2[nH]c2ccccc23)c1 (configuration not stated)	n	n	n	n	n	n

Screening data as filed in PubChem.
